From PubChem
Most compounds without a hit are left out; they make up all but 3.8% or so of the library.
Xi reactivation: reactivates the inactive X chromosome in mouse fibroblasts; activation, % at 7.58 µM; XiGFP mouse fibroblasts, % GFP-positive cells imaging, 3 d; cells co-treated with 5-aza-dC sensitizer; scaled so ellipticine positive control = 100%; hit rate 0.055% among 360,000;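 active = mean normalized replicate activation at least 10% and every replicate at or above 10%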
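System: 68-5-11 XiGFP fibroblast line | Buffer or medium: DMEM containing 5-aza-dC | Compound: Single point | Times: Compounds 3 days, fix/stain 15 min at room temperature | Benchmarks: Positive control ellipticine, 6 µM final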
FGF22 binding: binders of recombinant human FGF22 by thermal shift. AID 651658. activity (Tm shift, normalised), % at 9.99 µM. hit rate 1.5% among 340,000. Q9HCT0. SYPRO orange fluorescence; percent of sucrose octasulfate shift, DMSO zero;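 active = mean Tm shift, scaled 0 neutral to 100 positive control, at about 1.3% or above, every replicate too, limit read from the data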
Target sequence (Q9HCT0 whole entry, looked up): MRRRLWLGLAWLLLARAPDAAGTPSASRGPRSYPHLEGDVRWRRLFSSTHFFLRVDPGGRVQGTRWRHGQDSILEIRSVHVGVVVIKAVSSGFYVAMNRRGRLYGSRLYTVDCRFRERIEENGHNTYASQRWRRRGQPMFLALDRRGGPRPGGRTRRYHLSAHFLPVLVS
DENV2 CPE rescue: protects cells from dengue virus 2 cytopathic effect | AID 651640 | hit rate 1.7% among 350,000 | CPE inhibition, % at 9.99 µM | DENV2-infected cells, cytopathic effect rescue, plate reader; in the data active = CPE inhibition above about 20%, passing the limit was not always enough; tested in BHK-21 cells
FN deposit inh: fibronectin deposition inhibition. AH1F fibroblasts, Alexa488-fibronectin deposition fluorescence, overnight. inhibition, % at 12.6 µM. hit rate 0.086% among 350,000;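 active = mean inhibition across replicates of 30% or more, regardless of how many single replicates reach that level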
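Measured by – fluorescence 485/525 nm · System – AH1F fibroblast monolayer, labelled fibronectin deposition · Amount – 10000 cells per well · Buffer or medium – serum-reduced DMEM (2% serum) · Doses – single dose, pinned · Also added – fluorescent fibronectin at 24 nM final · Schedule – 1 h cell attachment, overnight exposure to compound and label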
ARNT TACC3 PPI: disruptors of human ARNT/TACC3 interaction; Q9Y6A5; AlphaScreen His-ARNT PAS-B/GST-TACC3 binding, luminescence; TACC3 fragment carries E629A point mutation; inhibition, % at 9.99 µM; hit rate 0.66% among 390,000; AID 623870;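 active = mean inhibition of replicates at least 50% and at least half of replicates each reaching 50%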
SIRT5 inh: sirtuin-5 (human) deacylase inhibition. AID 652115. Q9NXA8. Purified SirT5, succinyl-peptide AMC, trypsin-coupled fluorescence. hit rate 1.1% among 330,000. inhibition, % at 15 µM; in the data active = inhibition above about 15%
Target sequence (Q9NXA8 whole entry, looked up): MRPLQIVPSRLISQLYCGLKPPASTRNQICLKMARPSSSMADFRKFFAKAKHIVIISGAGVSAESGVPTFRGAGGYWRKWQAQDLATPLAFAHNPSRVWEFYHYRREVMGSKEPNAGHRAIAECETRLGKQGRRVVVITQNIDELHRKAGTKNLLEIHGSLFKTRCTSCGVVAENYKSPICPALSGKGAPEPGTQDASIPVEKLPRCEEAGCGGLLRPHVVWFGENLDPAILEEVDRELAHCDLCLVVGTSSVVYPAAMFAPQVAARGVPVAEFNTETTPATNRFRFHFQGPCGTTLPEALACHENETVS
Of the large screens only hits and unclear results are named; the others gave an inactive call; ! = a repeat was not active.

Cc1ccc(NC(=O)c2cc(-c3cc(Cl)ccc3C)n[nH]2)cc1NS(C)(=O)=O	DENV2 CPE rescue 26.5 (no result: ARNT TACC3 PPI, SIRT5 inh)
O=C(C[C@H]1C=C[C@@H](NS(=O)(=O)c2ccccc2)[C@@H](CO)O1)N1CCc2ccccc2C1	none (no result: FN deposit inh)
C[C@@H]1CCCCO[C@H](CN(C)C(=O)c2ccncc2)[C@H](C)CN([C@H](C)CO)C(=O)c2cc(NS(=O)(=O)c3ccc(F)cc3)ccc2O1	none
COc1cccc(NC(=O)N(C)C[C@@H]2Oc3ncc(/C=C/c4ccccc4)cc3C(=O)N([C@@H](C)CO)C[C@@H]2C)c1	none (no result: FN deposit inh)
CC(=O)Nc1ccc(S(=O)(=O)Nc2ccccn2)cc1	none
Cc1cc2c(cc1S(=O)(=O)N1CCN(c3ccccc3F)CC1)OCC(=O)N2	ARNT TACC3 PPI 15.2 (no result: FN deposit inh)
O=C(NCCc1ccncc1)[C@@H]1[C@@H](CO)[C@@H]2Cn3c(ccc(-c4cccc(F)c4)c3=O)[C@H]1N2	DENV2 CPE rescue 85 (no result: FN deposit inh)
O=C(CSc1cccc2cccnc12)N/N=C/c1ccc(F)cc1	none
C[C@H]1CCCCO[C@H](CN(C)Cc2ccncc2)[C@@H](C)CN([C@@H](C)CO)C(=O)c2cc(N(C)C)ccc2O1	none (no result: FN deposit inh)
CCNC(=O)C1CCCN(C(=O)c2ccc(OC)c(OC)c2)CC1 (configuration not stated)	SIRT5 inh 17 (no result: ARNT TACC3 PPI)
CCOC(=O)Cc1csc(NC(=O)CC)n1	none (no result: Xi reactivation, FGF22 binding, DENV2 CPE rescue, SIRT5 inh)
COCC#Cc1ccc2c(c1)O[C@@H](CN(C)Cc1ccc3c(c1)OCO3)[C@H](C)CN([C@H](C)CO)S2(=O)=O	DENV2 CPE rescue inconclusive (no result: FN deposit inh)
CCN(C(=O)CN1C(=O)S/C(=C\c2cccc(OC)c2)C1=O)C1CCS(=O)(=O)C1 (configuration not stated)	SIRT5 inh 16 (no result: ARNT TACC3 PPI)
O=C(N[C@H]1CC[C@H](CCNC(=O)C2CCCC2)O[C@@H]1CO)c1ccncc1	DENV2 CPE rescue 25.4 (no result: FN deposit inh)
CN1C(=O)c2cc(NC(=O)c3cnccn3)ccc2OC[C@@H]2O[C@@H](CC(=O)O)CC[C@@H]21	none
COc1cccc(NC(=O)C2CCN(S(=O)(=O)c3ccccc3)CC2)c1	ARNT TACC3 PPI 47 (no result: FN deposit inh)
CC1CCCN(C(=O)c2ccc(S(=O)(=O)Nc3ccccc3Cl)cc2)C1 (configuration not stated)	DENV2 CPE rescue 83
OC[C@H]1[C@@H](c2ccc(C#CC3(O)CCCC3)cc2)[C@@H]2CN(Cc3ccccc3F)CCCCN12	DENV2 CPE rescue 41 (no result: FN deposit inh)
CC1CN(C(=O)/C(C#N)=C2\N=C(NC(=O)c3ccccc3Cl)c3ccccc32)CC(C)O1 (configuration not stated)	SIRT5 inh 21 (no result: ARNT TACC3 PPI)
O=C(COC(=O)c1ccc(Cl)nc1)c1ccc2c(c1)OCCO2	FGF22 binding 43
CCCN(C)C[C@@H]1Oc2cc(-c3cccc(OC)c3)ccc2S(=O)(=O)N([C@H](C)CO)C[C@@H]1C	none (no result: FN deposit inh)
Cc1ccccc1S(=O)(=O)NCC[C@@H]1CC[C@H](NC(=O)C2CCCC2)[C@@H](CO)O1	DENV2 CPE rescue 23
C[C@@H]1CCCCO[C@@H](CN(C)C(=O)Nc2cccc3ccccc23)[C@H](C)CN([C@H](C)CO)C(=O)c2cc(NC(=O)CCCN(C)C)ccc2O1	none (no result: FN deposit inh)
C[C@@H]1CN([C@@H](C)CO)C(=O)c2cccc(NC(=O)C3CCCCC3)c2O[C@H]1CN(C)Cc1ccc2c(c1)OCO2	DENV2 CPE rescue 20.8 (no result: FN deposit inh)
CCN(CC(=O)Nc1cc(Cl)ccc1C)C(=O)c1ccc2c(c1)NC(=O)C(C)S2 (configuration not stated)	DENV2 CPE rescue 50
O=C(CN1CCN(c2cccc(C(F)(F)F)c2)CC1)N(C1CCCC1)C1CCS(=O)(=O)C1 (configuration not stated)	DENV2 CPE rescue 50.8
O=S(=O)(c1ccccc1)N1CCCCN2[C@@H](CO)[C@H](c3ccc(C#Cc4ccccc4)cc3)[C@@H]2C1	DENV2 CPE rescue 22.4 (no result: FN deposit inh)
CC(=NNC(=S)N1CC2CCC(CC2)C1)c1ccccn1	none (no result: ARNT TACC3 PPI)
C[C@@H]1CN([C@H](C)CO)C(=O)c2cccc(NC(=O)c3nc4ccccc4s3)c2O[C@H]1CN(C)Cc1ccc(C(F)(F)F)cc1	SIRT5 inh 20
CCOC(=O)Cc1csc(NC(=O)CCc2ccccc2)n1	none
O=C(CC(F)(F)F)N1C[C@@H]2[C@H](c3ccccc31)[C@@H](CO)N2C(=O)C1CCOCC1	none (no result: FN deposit inh)
C[C@@H]1CN([C@H](C)CO)S(=O)(=O)c2ccc(C#Cc3ccc(F)cc3)cc2O[C@@H]1CN(C)S(=O)(=O)c1ccc(F)cc1	SIRT5 inh 30
O=c1c2ccccc2sn1-c1cc(S(=O)(=O)N2CCOCC2)ccc1N1CCOCC1	FN deposit inh 49.5 (no result: Xi reactivation, FGF22 binding, DENV2 CPE rescue, SIRT5 inh)
OC[C@H]1[C@@H](c2ccc(-c3ccc(F)cc3)cc2)[C@H]2CN(Cc3ccncc3)CCCCN21	DENV2 CPE rescue 28 (no result: FN deposit inh)
Cc1ccn2cc(-c3ccc(NC(=O)c4ccco4)cc3)nc2c1	FN deposit inh 32 (no result: FGF22 binding, DENV2 CPE rescue, SIRT5 inh)
COc1cc2c(cc1OC)C(NC(=O)C(F)(F)F)CNC2=O (configuration not stated)	FGF22 binding 43.0 (no result: ARNT TACC3 PPI)
Cc1ccc(S(=O)(=O)Nc2ccc3c(c2)CC(=O)N([C@@H](C)CO)C[C@@H](C)[C@H](CN(C)S(C)(=O)=O)O3)cc1	none
COc1cccc(/C=N/Nc2nc3ccccc3[nH]2)c1OC	none
CC(=O)N[C@H]1CC[C@@H](CCNC(=O)C2CCCC2)O[C@@H]1CO	DENV2 CPE rescue 27.0 (no result: FN deposit inh)
COc1cccc(NC(=O)C2CCN(S(=O)(=O)c3ccc4c(c3)OCCO4)CC2)c1	none (no result: Xi reactivation, FGF22 binding, DENV2 CPE rescue, SIRT5 inh)
CCC(=O)N1CCCCN2[C@H](CO)[C@@H](c3ccc(C#Cc4ccccc4)cc3)[C@H]2C1	none (no result: FN deposit inh)
COc1ccc(CNS(=O)(=O)c2cc(CN3C(=O)c4cccnc4C3=O)ccc2OC)cc1	none
CCOC(=O)c1ccc(S(=O)(=O)NC2CC2)cc1	none
CC(C)N1CCC(N2CCN(Cc3cc(F)ccc3-n3cccn3)CC2CCO)CC1 (configuration not stated)	none
Cc1noc(C)c1NC(=O)Nc1ccc2c(c1)C(=O)N([C@H](C)CO)C[C@@H](C)[C@H](CN(C)C(=O)Nc1c(C)noc1C)OCCCC[C@@H](C)O2	none
CC(C)NC(=O)N(C)C[C@@H]1Oc2c(NC(=O)CCCCCC(=O)Nc3ccccc3N)cccc2C(=O)N([C@@H](C)CO)C[C@H]1C	DENV2 CPE rescue 24.9 (no result: FN deposit inh, ARNT TACC3 PPI)
O=C(C1CCCC1)N1CC[C@H]2[C@H](CO)Nc3ccc(Br)cc3[C@H]21	DENV2 CPE rescue inconclusive (no result: FGF22 binding, ARNT TACC3 PPI)
O=C(Nc1ccc2c(c1)[C@H]1C[C@@H](CC(=O)N3CCOCC3)O[C@H](CO)[C@H]1O2)C1CCC1	none (no result: SIRT5 inh)
O=C(Nc1ccc(S(=O)(=O)Nc2ncccn2)cc1)c1cccc([N+](=O)[O-])c1	DENV2 CPE rescue 71 (no result: ARNT TACC3 PPI)
Cc1ccc(S(=O)(=O)Nc2ccc(S(=O)(=O)Nc3cc(C)nc(C)n3)cc2)cc1	FGF22 binding 43.4
Cc1ccccc1N/N=C/c1ccc(C#N)cc1	none
CC(C)NC(=O)N(C)C[C@H]1Oc2ccc(NC(=O)Cc3ccccc3)cc2C(=O)N([C@H](C)CO)C[C@@H]1C	DENV2 CPE rescue 51.8!, SIRT5 inh 19.8!
O=C1[C@H]2[C@@H](c3ccccc3)N[C@]3(CCCN(Cc4ccc(Cl)cc4)C3=O)[C@H]2C(=O)N1Cc1ccccc1	DENV2 CPE rescue 44 (no result: ARNT TACC3 PPI)
O=C(C[C@@H]1C=C[C@H](NC(=O)NC2CCCC2)[C@H](CO)O1)NCc1ccc(F)cc1	none
C[C@H]1CN([C@@H](C)CO)S(=O)(=O)c2ccc(C#Cc3ccc(F)cc3)cc2O[C@H]1CN(C)S(C)(=O)=O	none
